Assay results: ChEMBL document CHEMBL3739324, “Characterization and Biological Evaluation of Diterpenoids from Casearia graveolens” (J Nat Prod, 2015)
Activity calls are given as the source filed them. No cut-off for these calls is given here.

How the values were obtained:
PC-12 [1] = assay: Stimulation of NGF-mediated neurite outgrowth in rat PC12 cells incubated for 96 hrs by phase contrast microscopy; assay type: functional, cell-based; settings: for EC50: PC-12, 96 h
Outline: (§1)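 PC12 cells grown at 37 °C in DMEM with 5% FBS, 5% horse serum, penicillin/streptomycin, 5% CO2. Dissociated with 1 mM EGTA in PBS for 15 min, seeded at 3 × 10^4 cells/well on poly-L-lysine. After 24 h, switched to medium with 1% FBS, 1% HS, graded compound levels, with or without NGF (20 ng/mL; 100 ng/mL positive control), for 96 h.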

PC-12 [2] = assay: Induction of neurite outgrowth in rat PC12 cells incubated for 96 hrs by phase contrast microscopy; assay type: functional, cell-based; outline: as §1

SMILES | Activity (PC-12 [1]) | EC50 (PC-12 [1]) | Activity (PC-12 [2])
C=CC(=C)CC[C@]1(C)[C@H](C)CC[C@@]23C(=C[C@H](OC(=O)CCC)C[C@@H]12)[C@@H](OC(C)=O)O[C@H]3OC(C)=O | inactive |  | 
C=CC(=C)CC[C@]1(C)[C@H](C)CC[C@@]23C(=C[C@H](O)C[C@@H]12)[C@@H](OC)O[C@H]3OC(C)=O | inactive |  | 
C=CC(=C)CC[C@]1(C)[C@H](C)C[C@H](OC)[C@@]23C(=C[C@H](OC(=O)CCC)C[C@@H]12)[C@@H](OC)O[C@H]3OC(C)=O |  | 20.6 µM | inactive
C=CC(=C)CC[C@]1(C)[C@H](C)CC[C@@]23[C@H](OC(C)=O)O[C@H](OC(=O)CCC)[C@@H]2CC(=O)C[C@@H]13 | inactive |  | 
C=CC(=C)CC[C@]1(C)[C@H](C)C[C@H](OC)[C@@]23C(=C[C@H](OC(=O)CCC)C[C@@H]12)[C@@H](OC(C)=O)O[C@H]3OC(C)=O |  | 28.7 µM | inactive
C=CC(=C)CC[C@]1(C)[C@H](C)CC[C@@]23C(=C[C@H](O)C[C@@H]12)[C@@H](OC(=O)CCC)O[C@H]3OC(C)=O | inactive |  | 
C=CC(=C)CC[C@]1(C)[C@H](C)C[C@H](OC)[C@@]23C(=C[C@H](O)C[C@@H]12)[C@@H](OC)O[C@H]3OC |  | 3.3 µM | inactive
C=CC(=C)CC[C@]1(C)[C@H](C)C[C@H](OC)[C@@]23C(=C[C@H](OC(=O)CC)C[C@@H]12)[C@@H](OC)O[C@H]3OC(C)=O |  | 4.4 µM | inactive
C=CC(=C)CC[C@]1(C)[C@H](C)C[C@H](OC)[C@@]23C(=C[C@H](OC(=O)CC)C[C@@H]12)[C@@H](OC(=O)CCC)O[C@H]3OC(C)=O |  | > 45 µM | inactive
C=CC(=C)CC[C@]1(C)[C@H](C)CC[C@@]23C(=C[C@H](OC(=O)CCC)C[C@@H]12)[C@@H](OC(=O)CCC)O[C@H]3OC(C)=O | inactive |  | 
